Results reported in ChEMBL document CHEMBL4052587, “Talarazines A-E: Noncytotoxic Iron(III) Chelators from an Australian Mud Dauber Wasp-Associated Fungus, Talaromyces sp. (CMB-W045)” (J Nat Prod, 2017).
Activity calls are given as the source filed them. The calls are words filed in the database; no cut-off is given here.

How the values were obtained:
Pseudomonas aeruginosa = experiment: Growth inhibition of Pseudomonas aeruginosa ATCC 27853 after 24 by broth micro-dilution method; type: functional
Candida albicans = experiment: Growth inhibition of Candida albicans ATCC 90028 after 48 by broth micro-dilution method; type: functional
SW-620 = experiment: Cytotoxicity against human SW620 cells assessed as reduction in cell viability up to 30 uM after 68 hrs by MTT assay; type: functional, cell-based
Staphylococcus aureus = experiment: Growth inhibition of Staphylococcus aureus ATCC 25923 after 24 by broth micro-dilution method; type: functional
Escherichia coli = experiment: Growth inhibition of Escherichia coli ATCC 25922 after 24 by broth micro-dilution method; type: functional
NCI-H460 = experiment: Cytotoxicity against human NCI-H460 cells assessed as reduction in cell viability up to 30 uM after 68 hrs by MTT assay; type: functional, cell-based
KB 3-1 = experiment: Cytotoxicity against human KB-3-1 cells assessed as reduction in cell viability up to 30 uM after 68 hrs by MTT assay; type: functional, cell-based
[1] = Metal chelating activity of the compound assessed as fluorescence recovery of calcein-Fe3 complex formation up to 10 uM measured after overnight incubation by CAFe based fluorescence spectrophotometry
Outline: (§1)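 Competition assay between the test chelator and a calcein–Fe(III) complex. Calcein is a fluorescent chelator with high Fe(III) affinity, and Fe(III) coordination quenches its fluorescence stoichiometrically. Relative Fe(III) affinity is inferred from the competing equilibrium, read as change in calcein fluorescence.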

[2] = Metal chelating activity of the compound assessed as fluorescence recovery of calcein-Fe3 complex formation up to 40 uM measured after overnight incubation by CAFe based fluorescence spectrophotometry; outline: as §1

SMILES	IC50 (Pseudomonas aeruginosa)	IC50 (Candida albicans)	Activity (SW-620)	IC50 (Staphylococcus aureus)	IC50 (Escherichia coli)	Activity (NCI-H460)	Activity (KB 3-1)	Activity [1]	Activity [2]
CC(=O)N[C@@H](CCCN(O)C(=O)/C=C(\C)CCO)C(=O)OCC/C(C)=C/C(=O)NCCC[C@@H]1NC(=O)[C@H](CCCNC(=O)/C=C(\C)CCO)NC1=O	> 30 µM	> 30 µM	inactive	> 30 µM	> 30 µM	inactive	inactive	–	–
C/C(=C\C(=O)NCCC[C@@H]1NC(=O)[C@H](CCCN(O)C(=O)/C=C(\C)CCO)NC1=O)CCO	> 30 µM	> 30 µM	inactive	> 30 µM	> 30 µM	inactive	inactive	–	–
CC(=O)N[C@@H](CCCN(O)C(=O)/C=C(\C)CCO)C(=O)OCC/C(C)=C/C(=O)N(O)CCC[C@@H]1NC(=O)[C@H](CCCN(O)C(=O)/C=C(\C)CCO)NC1=O	> 30 µM	> 30 µM	inactive	> 30 µM	> 30 µM	inactive	inactive	Active	Active
CC(=O)N[C@@H](CCCN(O)C(=O)/C=C(\C)CCO)C(=O)OCC/C(C)=C/C(=O)N(O)CCC[C@@H]1NC(=O)[C@H](CCCNC(=O)/C=C(\C)CCO)NC1=O	> 30 µM	> 30 µM	inactive	> 30 µM	> 30 µM	inactive	inactive	–	–
C/C(=C\C(=O)N(O)CCC[C@@H]1NC(=O)[C@H](CCCN(O)C(=O)/C=C(\C)CCO)NC1=O)CCO	> 30 µM	> 30 µM	inactive	> 30 µM	> 30 µM	inactive	inactive	Active	Active
CC(=O)N[C@@H](CCCN(O)C(=O)/C=C(\C)CCO)C(=O)OCC/C(C)=C/C(=O)NCCC[C@@H]1NC(=O)[C@H](CCCN(O)C(=O)/C=C(\C)CCO)NC1=O	> 30 µM	> 30 µM	inactive	> 30 µM	> 30 µM	inactive	inactive	–	–
C/C(=C\C(=O)NCCC[C@@H]1NC(=O)[C@H](CCCNC(=O)/C=C(\C)CCO)NC1=O)CCO	> 30 µM	> 30 µM	inactive	> 30 µM	> 30 µM	inactive	inactive	–	–
